# Sampled rows, rich in hits. Any-hit rate of the full collection: about 7.6%.
# M1 agonist = agonists of M1 muscarinic receptor | CHO-M1 cells, Fluo-4 calcium fluorescence, agonist mode; stronger effect = higher value | B-score at 10 µM | hit rate 3% among 64,000 | AID 626;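 active = fluorescence rise, raw or as B-score row- and column-corrected plate score, outside the 99.7% band of its plate's samples, either direction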
# HEK293 NFkB inh = inhibitors of the PMA/ionomycin-induced NF-kB reporter in HEK293 cells | inhibition, % at 3 µM | AID 465 | HEK-293 NF-kB luciferase reporter, luminescence | hit rate 0.21% among 62,000;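 active = inhibition above the mean of all tested compounds plus 3 SD, cut at about 40% in these data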;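 also: 0% = stimulated DMSO wells and 100% = 10 µM reference inhibitor 5653914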
#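 System: NF-kB luciferase reporter HEK-293 cells | Replication: Single test | Control set: DMSO vs reference inhibitor | Evaluation: % inhibition | Schedule: 1 h pretreatment, 16 h stimulation, 37 °C | Probe or stimulus: PMA with ionomycin | Compound dosing: One dose, 3 µM | Detection: Luciferase luminescence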
# Jurkat tox 60K = reduces viability or proliferation of Jurkat cells. Jurkat E6.1 viability, ATP luminescence, 48 h. AID 463. hit rate 1.2% among 56,000. inhibition, % at 4 µM;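 active = inhibition above the mean inhibition of all tested compounds plus 3 SD, cut at about 28% in these data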
# M1 antagonist = M1 muscarinic receptor (rat) antagonism; P08482; CHO-M1 cells, Fluo-4 calcium, ACh EC80 antagonist mode; stronger effect = lower value; B-score at 10 µM; hit rate 3.4% among 64,000; AID 628;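 active = calcium fluorescence response, raw or row-and-column corrected B-score, differing from the plate sample mean either way at a set confidence level, mostly lower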
# D1 allo mod = allosterically modulates the human D1 dopamine receptor. B-score at 10 µM. AID 641. hit rate 5.9% among 58,000. P21728. HEK293 D1, CRE-luciferase, dopamine EC30 potentiation; actives deviate in either direction;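 active = luminescence count or its row- and column-corrected plate score outside the 99.7% band of the plate's sample wells, on either side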
# DAT uptake mod = modulates human dopamine transporter uptake under cocaine; LLC-PK1 hDAT cells, [14C]-dopamine uptake with cocaine IC80; actives deviate in either direction; hit rate 1.3% among 110,000; AID 449768; B-score at 10 µM;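 active = Z score or B-score, a plate-position-corrected score, falls beyond the plate's 99.7% confidence bounds, in either direction; inactive = both scores lie inside the 99.7% bounds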;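 also: scored against the spread of the other compound wells on the same plate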
# Target sequence (Q01959 whole entry, looked up): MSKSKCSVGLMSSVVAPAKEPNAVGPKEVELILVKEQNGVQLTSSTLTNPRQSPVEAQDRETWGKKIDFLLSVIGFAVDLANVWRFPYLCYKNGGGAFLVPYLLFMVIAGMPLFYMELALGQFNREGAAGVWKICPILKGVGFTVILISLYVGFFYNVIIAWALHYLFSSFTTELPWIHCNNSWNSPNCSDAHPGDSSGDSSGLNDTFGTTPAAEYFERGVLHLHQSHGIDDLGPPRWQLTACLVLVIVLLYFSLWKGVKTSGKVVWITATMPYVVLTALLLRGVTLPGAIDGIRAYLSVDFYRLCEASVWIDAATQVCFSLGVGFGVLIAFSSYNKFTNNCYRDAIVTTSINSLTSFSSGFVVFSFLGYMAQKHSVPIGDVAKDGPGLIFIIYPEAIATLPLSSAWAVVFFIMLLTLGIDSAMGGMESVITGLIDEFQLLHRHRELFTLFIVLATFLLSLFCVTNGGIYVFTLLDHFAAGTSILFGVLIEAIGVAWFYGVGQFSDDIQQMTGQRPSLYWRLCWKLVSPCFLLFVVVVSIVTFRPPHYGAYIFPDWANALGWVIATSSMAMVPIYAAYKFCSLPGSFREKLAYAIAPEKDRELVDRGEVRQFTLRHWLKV
# D1 PAM confirm = confirmation of human D1 dopamine receptor allosteric modulators | hit rate 88% among 2,200 | AID 642 | HEK293 D1 CRE-luciferase, dopamine EC30 potentiation; stronger effect = higher value | shares compounds with D1 allo mod | luminescence at 10 µM;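 active = luminescence in either of two replicates above the same-plate mean plus 3 SD of the low-dose dopamine control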
# D1 ag no DA = activates D1 CRE-luciferase signal without dopamine present; hit rate 0.8% among 1,900; luminescence at 10 µM; HEK293 D1 CRE-luciferase, luminescence, no dopamine; stronger effect = higher value; shares compounds with D1 allo mod; in the data active = luminescence above about 3900
# Isoprot counter = isoproterenol response counter-screen activity for D1 modulators | AID 647 | calls only at 10 µM | HEK293 D1 CRE-luciferase, isoproterenol EC30 counter-screen | shares compounds with D1 allo mod | hit rate 63% among 2,200;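 active = luminescence in either replicate above plate mean of wells with a partly effective reference agonist dose plus 3 SD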;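 also: isoproterenol raises cAMP through native beta-adrenoceptor Gs so signal bypasses D1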
# * marks the source's active call; other numbers are inactive results; i = inactive; x = no result given; + = active, no number.
SMILES,M1 agonist,HEK293 NFkB inh,Jurkat tox 60K,M1 antagonist,D1 allo mod,DAT uptake mod,D1 PAM confirm,D1 ag no DA,Isoprot counter
Cc1noc(C)c1CSc1nnc(-c2cc(Cl)ccc2Cl)n1N,-0.63,7,x,0.92,9.5*,-0.58,25992*,1756,+
Cc1ccc(NC2c3ncccc3C(=O)N2C2CCCCC2)cc1 (stereo not drawn),-0.15,14,-6,0.19,11*,-0.73,13584*,x,+
Cc1c(C(=O)N2CCOCC2)oc2c1C(=O)CC(C)(C)C2,0,8,2,0.76,-0.72,0.54,x,x,x
CCCCN1C(=O)C(O)(CC(=O)c2c(C)n[nH]c2C)c2cc(Br)ccc21 (stereo not drawn),-0.59,1,4,0.19,0.78,-1.7,x,x,x
O=C1OCCC1Sc1nnnn1-c1ccccc1 (stereo not drawn),x,x,x,x,x,0.0015,x,x,x
COC(=O)C(C#N)c1nc2ccccc2nc1N1CCCC1 (stereo not drawn),-0.018,-3,-3,0.7,5.5*,-0.38,9832*,x,+
NC(=O)c1cnn2c(C(F)(F)F)cc(-c3ccc(F)cc3)nc12,0.26,15,-2,0.17,2.5*,-0.14,10756*,1664,+
Cc1oc(-c2cccc(Cl)c2)nc1CN1CCC(C(=O)NCc2ccco2)CC1,-0.47,13,8,-0.29,0.4,-1.4,x,x,x
COc1ccccc1CC(=O)O/N=C(\N)c1cccc([N+](=O)[O-])c1,x,x,x,x,x,0.51,x,x,x
COC(=O)C(C)Sc1nc2c(c(=O)[nH]c(=O)n2C)n1CCCc1ccccc1 (stereo not drawn),1.2,4,-1,-0.013,4.7*,-0.53,8864*,1724,+
CN1CCN(CCCNC(=O)Cn2ncc3c4ccccc4n(C)c3c2=O)CC1,1.2,15,-4,0.014,-0.11,0.84,x,x,x
COc1ccc(-c2nn3c(-c4ccco4)nnc3s2)cc1OC,1,11,1,0.02,16*,0.11,18008*,x,+
CCOc1cc(-c2ccc3c(c2)OCO3)cc(=O)c2c(C)oc(C)c12,-1.2,12,5,0.99,0.16,x,x,x,x
CCN1C(=O)c2cccc3c(S(=O)(=O)Nc4ccccn4)ccc1c23,-0.92,40*,12,0.8,2.5*,-0.27,5724*,1712,i
O=c1c2cccc3c2c(nn1CN1CCOCC1)-c1ccccc1-3,2.3,-1,-4,0.39,5.3*,-0.14,8092*,1824,+
c1ccc(Oc2nc(NCc3ccco3)nc(NCc3ccco3)n2)cc1,0.1,22,10,-0.17,5.2*,-1.7,11736*,1696,+
Cc1cccc(-n2c(=O)[nH]c3c(C(N)=O)nc(C(C)C)nc32)c1,0.36,8,0,0.02,5.5*,0.48,10016*,1376,i
O=C(CCc1ccccc1)Nc1ccc2c(c1)OCCO2,x,x,x,x,x,-1.1,x,x,x
c1coc(CNc2ncnc3sc4c(c23)CCCCC4)c1,0.00056,5,1,-0.62,11*,0.75,11680*,1516,+
Cc1ccc2nc(NC(=O)COC(=O)CSc3nc(C)cc(C)n3)sc2c1,x,x,x,x,x,0.7,x,x,x
CCOC(=O)c1ccc(NC(=O)c2nc[nH]c2C(=O)N2CCc3ccccc3C2)cc1,x,x,x,x,x,-0.014,x,x,x
Cn1c2ccc(F)cc2c2ncn(CCN3CCOCC3)c(=O)c21,0.99,14,2,-0.24,1.2,-0.13,x,x,x
COc1ccc(S(=O)(=O)N2CCCC2C(=O)Nc2nccs2)cc1 (stereo not drawn),0.41,17,-10,-0.47,0.85,-0.027,x,x,x
CCOc1ccc(C2=Nn3c(nnc3-c3ccccc3OC)SC2)cc1,-0.66,x,x,-0.36,28*,0.25,21740*,x,+
C(=N\C(/N=C/c1ccco1)c1ccco1)/c1ccco1,-0.11,11,-4,-0.43,8.8*,-0.96,17580*,1572,i
SMILES,M1 agonist,HEK293 NFkB inh,Jurkat tox 60K,M1 antagonist,D1 allo mod,DAT uptake mod,D1 PAM confirm,D1 ag no DA,Isoprot counter
Cc1cc(=O)oc(C)c1C(=O)N1CCN(C(c2ccccc2)c2ccccc2)CC1,-0.092,-17,9,-0.71,-0.026,-0.0037,x,x,x
CCCn1c(=O)c(C(=O)NCc2ccc(OC)c(OC)c2)c(O)c2ccccc21,-2,15,-6,-0.06,4.5*,1.9,9276*,1736,+
CC(C)(CNC(=O)c1ccc([N+](=O)[O-])c(Cl)c1)CNC(=O)c1ccc([N+](=O)[O-])c(Cl)c1,x,x,x,x,x,-1.4,x,x,x
CCOC(=O)c1nn(-c2ccc(C)c(C)c2)c(=O)c2c(N)scc12,x,x,x,x,x,-0.79,x,x,x
Cn1c(=O)[nH]c(=O)c2c1nc(N1CCCCC1)n2CCCSc1nc2ccccc2s1,0.53,2,7,0.077,5.7*,1.1,16664*,1660,+
Cc1occc1-c1nnc(SCC(=O)NCCc2ccccc2)n1Cc1ccccc1,-0.44,26,-2,-0.53,0.37,-0.043,x,x,x
CSc1nc(-c2ccco2)nn1S(=O)(=O)c1ccc(C)cc1,-0.013,8,-9,0.35,6.5*,-0.54,11872*,x,+
COc1ccccc1CO/N=C/c1cccn1-c1nccc(N(C)C)c1C#N,x,x,x,x,x,-0.25,x,x,x
CCn1nc(C(=O)NC2=NCCS2)c2ccccc2c1=O,-1,11,x,-0.16,2.9*,0.07,9356*,1640,i
CCn1c(SCC(=O)Nc2cc(C)on2)nc2c(c1=O)SC(C)C2 (stereo not drawn),-0.16,22,-2,-0.6,6.2*,-1.1,6212*,1608,i
O=C(CSc1nc2cccnc2n1Cc1ccccc1)NCc1ccco1,-0.16,15,7,0.0044,x,-0.28,x,x,x
Nc1nncn1C(=O)c1c(Cl)cccc1Cl,x,17,-7,x,-0.14,-0.86,x,x,x
Cc1cccn2c(=O)c3cc(C#N)c(=NC(=O)c4ccc5c(c4)OCO5)n(CC(C)C)c3nc12,-0.54,-1,-2,-0.35,-0.11,x,x,x,x
CC(C(=O)Nc1ccccc1C(=O)N1CCCC1)n1nnc2ccccc21 (stereo not drawn),-0.33,11,10,0.3,-0.26,-0.21,x,x,x
Cc1sc2ncnc(SCC(=O)N3CCCC3)c2c1C,0.26,2,-1,0.48,2.3*,1.4,7900*,1616,i
Cc1ccccc1-c1cc2c(nn1)-c1ccccc1C2=O,x,x,x,x,x,-1.3,x,x,x
Cc1cccc(Cc2c(C)nc3c(C(=O)NCc4ccco4)cnn3c2C)c1,1.2,20,6,0.067,3.9*,0.22,8112*,1484,i
O=C(OCC#CCSc1nnc(-c2ccc(Br)cc2)o1)c1ccco1,-0.039,-3,0,-1.3,4.8*,0.89,7080*,1620,i
C=CCSc1nc2ccccc2c(=O)[nH]1,-2.2,5,0,0.51,3*,0.94,9580*,1792,i
CCS(=O)(=O)C(=C1Nc2ccccc2N1)S(=O)(=O)CC,x,x,x,x,x,-0.89,x,x,x

# Compound activity deposited in PubChem BioAssay by several laboratories.
